What is called CC50 is the concentration at which the toxic effect on the cells reaches its halfway point.

One series in a line: Cytotoxicity against MDCK cells after 48 hrs by CellTiter 96 AQueous Non-Radioactive cell proliferation assay. The class given is cell-based, Canis lupus familiaris. As to conditions: dog. Put shortly:
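MDCK cells (1 × 10^5 cells/mL) exposed to inhibitor without virus, same steps as the antiviral assay: 48 h at 37 °C, 5% CO2, viability by MTS-type reagent, absorbance at 490 nm. CC50 is the 50% cytotoxic concentration. Highest concentration tested was 100 μM.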
On to `CCC(CC)[C@H](NC(C)=O)[C@@H]1[C@H](O)[C@@H](P(=O)(O)O)C[C@H]1NC(=N)N`, for which the CC50 at 48 h was more than 100 µM. Same read-out and setting: the same measure for `CCOP(=O)(O)[C@H]1C[C@@H](NC(=N)N)[C@H]([C@@H](NC(C)=O)C(CC)CC)[C@@H]1O`: more than 100 µM; for `CC(=O)N[C@H]1[C@H]([C@H](O)[C@H](O)CO)OC(C(=O)O)=C[C@@H]1NC(=N)N` [ZANAMIVIR]: more than 100 µM.

`CCOP(=O)(O)[C@@H]1C[C@@H]([C@@H](NC(C)=O)C(CC)CC)[C@H](NC(=N)N)C1`: the CC50 at 48 h is more than 100 µM. In the case of `CCC(CC)O[C@@H]1C=C(C(=O)O)C[C@H](N)[C@H]1NC(C)=O` [OSELTAMIVIR CARBOXYLATE], the CC50 at 48 h is more than 100 µM.

Take `CCCCCCOP(=O)(O)[C@@H]1C[C@@H]([C@@H](NC(C)=O)C(CC)CC)[C@H](NC(=N)N)C1`: the half-maximal cytotoxic concentration (CC50) at 48 h is more than 100 µM. Still for that read-out and setting: the same measure for `CCC(CC)[C@H](NC(C)=O)[C@@H]1[C@H](O)[C@@H](C(=O)O)C[C@H]1NC(=N)N` [PERAMIVIR ANHYDROUS]: more than 100 µM. On the same count and under the same terms, the result for `CCOP(=O)(O)C1=C[C@@H]([C@@H](NC(C)=O)C(CC)CC)[C@H](NC(=N)N)C1` reads more than 100 µM; that for `CCCCCCOP(=O)(O)C1=C[C@@H]([C@@H](NC(C)=O)C(CC)CC)[C@H](NC(=N)N)C1`, more than 100 µM. The same measure, in the same setting: the result for `CCCCCCOP(=O)(O)[C@H]1C[C@@H](NC(=N)N)[C@H]([C@@H](NC(C)=O)C(CC)CC)[C@@H]1O` reads more than 100 µM; that for `CCC(CC)[C@H](NC(C)=O)[C@@H]1C[C@@H](P(=O)(O)O)C[C@H]1NC(=N)N`, more than 100 µM.

For `CCC(CC)[C@H](NC(C)=O)[C@@H]1C=C(P(=O)(O)O)C[C@H]1NC(=N)N`, the half-maximal cytotoxic concentration (CC50) at 48 h is more than 100 µM.

A short description of another series: Prodrug conversion in rabbit serum assessed as formation of (3R,4R)-[3-((S)-1-Acetamido-2-ethylbutyl)-4-guanidinocyclopent-1-en-1-yl]phosphonic acid at 1 mM at 37 degC after 24 to 96 hrs by HPLC/ESI-HRMS analysis. The following applies: 1000 µM. The class given is ADME, Oryctolagus cuniculus.
On to `CCOP(=O)(O)C1=C[C@@H]([C@@H](NC(C)=O)C(CC)CC)[C@H](NC(=N)N)C1`, for which the Drug metabolism result is given as “metabolite_notdetected”.

For the origin of these results see ChEMBL document CHEMBL3817747 (J Med Chem, 2016).
